# HCT116 bCat-KO – beta-catenin-lacking colon tumor cell growth suppression | 140,000 compounds, 1.5% hits | viability, % at 10 µM | AID 818 | HCT116 beta-catenin knockout viability, CellTiter-Glo, 60 h; active compounds read low;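 active = viability at or under a set limit, the compound median less 4 SD, cut at about 6% in these data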;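 also: 0% = Hyamine 1622 control at 20 µM and 100% = untreated cell control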
# HUVEC prolif 384 – blocks proliferation of human endothelial cells. HUVEC proliferation, CellTiter-Glo luminescence, 72 h; active compounds read low. viability, % at 10 µM (by protocol). 86,000 compounds, 1.1% hits. AID 648;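 active = viability at or below 30%; inactive = viability above 30%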;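 also: 100% = median luminescence of DMSO-only cell control wells on each plate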
# PTEN del growth – PTEN-deleted cell growth suppression; viability, % at 10 µM; HCT116 PTEN-null viability, CellTiter-Glo, 60 h; active compounds read low; 140,000 compounds, 1.2% hits;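 active = viability at or below a set limit, 4 SD under the median of all tested compounds, cut at about 3.7% in these data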;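 also: PTEN knockout HCT116 line with beta catenin targeted HCT116 as companion control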
# H69AR growth 86K – growth inhibitors of human H69AR lung tumor cells | H69AR lung tumor viability, ATP luminescence, 72 h; active compounds read low | viability, % at 10 µM | 85,000 compounds, 6% hits | AID 598;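 active = viability at or below 40%; inactive = viability above 40%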;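 also: multidrug resistant small cell line overexpressing MRP-1 efflux transporter; 100% = mean luminescence of untreated control wells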
# Fibroblast inh – blocks proliferation of human lung fibroblasts | LL 47 human lung fibroblast viability, ATP luminescence; active compounds read low | viability, % at 10 µM | 85,000 compounds, 1.1% hits;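 active = viability at or below 50% in the single dose screen; inactive = viability above 50%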;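 also: compound exposure lasted 72 h before the ATP readout; 100% = median luminescence of untreated cell-only wells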
#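 Test system: LL 47 human lung fibroblasts / Incubation: 72 h compound exposure at 37 °C after overnight plating / Technique: luminescent ATP detection, CellTiter-Glo / Compound dosing: 0.1% DMSO in all compound wells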
# * = called active by the depositor; x = no result given. The sample as a whole holds a higher share of hits than the screen did.
SMILES,HCT116 bCat-KO,HUVEC prolif 384,PTEN del growth,H69AR growth 86K,Fibroblast inh
CCCCCCCCCCCCCCCC[n+]1cccc2ccccc21,1.4*,x,1.7*,x,x
COc1ccc(-n2c(N)c(C(=O)NCC3CCCO3)c3nc4ccccc4nc32)c(OC)c1 (centres undefined),48,67,46,40*,87
Cc1ccc(Nc2cc(C)nc(-c3ccccc3O)n2)cc1,66,70,57,43,88
CC(=O)Nc1cccc(C(=O)/C=C/c2ccc(Br)cc2)c1,1.5*,x,1.3*,x,x
COc1ccc(C(=O)N2c3ccccc3C=CC2C#N)cc1 (centres undefined),28,x,38,x,x
COc1ccc(Cl)cc1NC(=S)NCCSc1ccc(C)cc1,84,x,88,x,x
CCc1ccc2c(c1)/C(=C/C(=O)c1cccs1)C(=O)N2,0.8*,67,0.8*,1.7*,6.5*
CSc1ccc(/C=N/NC(=O)CNc2cccc3ccccc23)cc1,93,x,92,x,x
COCc1nnc(NC(=O)c2cc(OC)c(OC)cc2[N+](=O)[O-])s1,90,x,94,x,x
